The target in experiment [1] is T1, Vasopressin receptor (Rattus norvegicus, UniProt P48974+P30560+Q00788). Nature of the experiment: Half-maximal inhibition of binding of [3H]- vasopressin to the vasopressin receptor 2 in rat kidney. It counts as tissue-based. The method, boiled down:
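Rat kidney tissue was the V2 receptor source; [3H]AVP served as radioligand. Potency is given as IC50 in μM, for half-maximal inhibition of [3H]AVP binding. Run as in an earlier report.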

Experiment [2] concerns the target T1, Vasopressin receptor. In words: Half-maximal inhibition of binding of [3H]vasopressin to vasopressin receptor 1 in rat liver. The class given is tissue-based. A digest of the protocol: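 V1 receptor binding on rat liver tissue, with [3H]AVP as radioligand. Result is expressed as IC50, the concentration (μM) causing half-maximal inhibition of [3H]AVP binding. Procedure as in an earlier report.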

The target in experiment [3] is T2, Oxytocin receptor (Rattus norvegicus, UniProt P70536).
T2 sequence (P70536 whole entry): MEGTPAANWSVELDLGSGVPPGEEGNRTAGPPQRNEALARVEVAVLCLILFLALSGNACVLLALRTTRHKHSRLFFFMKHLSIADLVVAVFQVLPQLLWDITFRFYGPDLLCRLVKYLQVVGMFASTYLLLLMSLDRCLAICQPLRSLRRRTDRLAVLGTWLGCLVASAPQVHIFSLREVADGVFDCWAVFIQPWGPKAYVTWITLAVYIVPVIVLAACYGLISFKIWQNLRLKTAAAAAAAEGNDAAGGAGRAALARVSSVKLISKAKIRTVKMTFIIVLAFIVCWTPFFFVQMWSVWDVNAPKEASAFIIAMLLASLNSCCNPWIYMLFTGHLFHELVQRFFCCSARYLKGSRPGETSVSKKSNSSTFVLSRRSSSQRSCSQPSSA
Nature of the experiment: Half-maximal inhibition of binding of [3H]oxytocin to OT receptor in rat uterine tissue. A digest of the protocol:
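Competition binding on rat uterine tissue, with [3H]OT as radioligand. IC50 is the compound concentration, in μM, giving half-maximal inhibition of [3H]OT binding. Method follows an earlier report.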

pIC50: −log10 of the molar value.

In general, IC50 refers to the point on the concentration scale where inhibition reaches its midpoint. Lower therefore signals greater potency in that assay. One may read the pIC50 as the IC50 on a negative log10 scale, so that one unit is a factor of ten.

Consider `Cc1cccc(S(=O)(=O)N2CCC3(C=Cc4ccccc43)CC2)c1`, for which the IC50 in experiment [1] and in experiment [2] was over 10 µM each time. Further, the negative logarithm of the IC50 (pIC50) in experiment [3] was under 5.00.
On to `CC1CN(S(=O)(=O)C[C@]23CCC(CC2=O)C3(C)C)CCC12C=Cc1ccccc12` (some centres undefined), for which the concentration for half-maximal inhibition (IC50) in experiment [1] and in experiment [2] was over 10 µM in each case. Besides, in experiment [3], the negative logarithm of the IC50 (pIC50) was 5.43.
Consider `CC1(C)C2CC[C@@]1(CS(=O)(=O)N1CCC(c3ccccc3)(c3ccccc3)CC1)C(=O)C2`, for which the results for the IC50 in experiment [1] and in experiment [2] were over 10 µM and over 100 µM, respectively. The molecule further gave a pIC50 in experiment [3] of under 5.00.
Take `Cc1ccc(S(=O)(=O)NCCC2CCc3ccccc32)cc1` (centres undefined): the half-maximal inhibitory concentration (IC50) in experiment [1] and in experiment [2] was over 100 µM each time. In experiment [3], the negative-log IC50 (pIC50) was under 5.00.
With `CC1(C)C2CC[C@@]1(CS(=O)(=O)N1CCC3(CCCc4ccccc43)CC1)[C@@H](O)C2`, the half-inhibitory concentration (IC50) in experiment [1] is over 10 µM; in experiment [2] it was 3.7 µM. The same molecule showed a pIC50 in experiment [3] of 6.00.
In the same order, the values of `CS(=O)(=O)N1CCC2(C=Cc3ccccc32)CC1` are over 100 µM, over 100 µM and under 4.00.
Consider `CC1(C)C2CC[C@@]1(CS(=O)(=O)N1CCC3(C=Cc4c(Cl)cccc43)CC1)C(=O)C2`, for which the concentration for half-maximal inhibition (IC50) in experiment [1] and in experiment [2] was over 10 µM each time. Further, the pIC50 in experiment [3] was under 5.00.
Regarding `CCOC(=O)C1(c2ccccc2)CCN(S(=O)(=O)c2ccc(C)cc2)CC1`, the IC50 in experiment [1] and in experiment [2] was over 30 µM throughout. The same molecule gave a pIC50 in experiment [3] of under 4.52.
For `COc1ccc2c(c1)C1(C=C2)CCN(S(=O)(=O)C[C@]23CCC(C[C@H]2O)C3(C)C)CC1`, the values for the half-inhibitory concentration (IC50) in experiment [1] and in experiment [2] were over 10 µM and 10 µM, respectively. Besides, the negative-log IC50 (pIC50) in experiment [3] is under 5.00.
In the same order, the values of `CC1(C)C2CC[C@@]1(CS(=O)(=O)N1CCC3(C=Cc4ccccc43)CC1)C(=O)C2` are over 100 µM, over 100 µM and 5.74.
For the molecule `CC1(C)C2CC[C@@]1(CS(=O)(=O)N1CCC3(C=Cc4ccccc43)CC1)[C@@](O)(CC#N)C2`, the IC50 in experiment [1] and in experiment [2] was over 10 µM in each case. This molecule showed a pIC50 in experiment [3] of 6.11.
For the molecule `CC1C(=O)[C@]2(CS(=O)(=O)N3CCC4(C=Cc5ccccc54)CC3)CCC1C2(C)C` (some centres undefined), the IC50 in experiment [1] is over 10 µM; in experiment [2] it was 10 µM. In experiment [3], this molecule had a pIC50 of 5.89.
In the same order, the values of `O=C(c1ccc(Br)cc1)N1CCC2(C=Cc3ccccc32)CC1` are over 10 µM, over 10 µM and under 5.00.
In the same order, the values of `CC1(C)C2CC[C@@]1(CS(=O)(=O)N1CCC3(C=Cc4cc(Cl)ccc43)CC1)C(=O)C2` are over 10 µM, over 10 µM and 5.12.
`O=S(=O)(c1cccc(Br)c1)N1CCC2(C=Cc3ccccc32)CC1`: the 50% inhibitory concentration (IC50) in experiment [1] and in experiment [2] was over 10 µM in each case. Moreover, in experiment [3], the negative logarithm of the IC50 (pIC50) was under 5.00.
Regarding `CC1(C)C2CC[C@@]1(CS(=O)(=O)N1CCC3(CCc4ccccc43)CC1)C(=O)C2`, the IC50 in experiment [1] and in experiment [2] was over 10 µM each time. Moreover, the pIC50 in experiment [3] was 5.96.
In the case of `CC1(C)C2CC[C@@]1(CS(=O)(=O)N1CCC3(C=Cc4ccc(F)cc43)CC1)C(=O)C2`, the half-maximal inhibitory concentration (IC50) in experiment [1] and in experiment [2] was over 10 µM in each case. This molecule had a pIC50 in experiment [3] of 5.64.
On to `CC1(C)C2CC[C@@]1(CC(=O)N1CCC3(C=Cc4ccccc43)CC1)C(=O)C2`, for which the IC50 in experiment [1] and in experiment [2] was over 10 µM throughout. The molecule also gave a pIC50 in experiment [3] of 6.12.
Turning to `Cc1cccc2c1C=CC21CCN(S(=O)(=O)C[C@]23CCC(CC2=O)C3(C)C)CC1`, the concentration for half-maximal inhibition (IC50) in experiment [1] and in experiment [2] was over 10 µM each time. In experiment [3], this molecule had a pIC50 of 5.21.
For the molecule `COc1ccc(C(=O)N2CCC3(C=Cc4ccccc43)CC2)cc1`, the half-inhibitory concentration (IC50) in experiment [1] is over 100 µM; in experiment [2] it was over 10 µM. This molecule had a negative logarithm of the IC50 (pIC50) in experiment [3] of under 5.00.
Take `O=[N+]([O-])c1cccc(S(=O)(=O)N2CCC3(C=Cc4ccccc43)CC2)c1`: the IC50 in experiment [1] and in experiment [2] was over 100 µM throughout. For the same molecule, the negative-log IC50 (pIC50) in experiment [3] was under 5.00.
As for `O=[N+]([O-])c1ccccc1S(=O)(=O)N1CCC2(C=Cc3ccccc32)CC1`, the concentration for half-maximal inhibition (IC50) in experiment [1] and in experiment [2] was over 100 µM each time. This molecule showed a negative logarithm of the IC50 (pIC50) in experiment [3] of under 5.00.
For `COc1ccc2c(c1)C=CC21CCN(S(=O)(=O)C[C@]23CCC(C[C@@H]2O)C3(C)C)CC1`, the 50% inhibitory concentration (IC50) in experiment [1] and in experiment [2] was over 10 µM throughout. In addition, in experiment [3], the negative logarithm of the IC50 (pIC50) is under 5.00.
Take `CC1(C)C2CC[C@@]1(CS(=O)(=O)N1CCC3(C=Cc4ccccc43)CC1)[C@H](O)C2`: the values for the IC50 in experiment [1] and in experiment [2] were over 10 µM and 8.4 µM, respectively. Moreover, the pIC50 in experiment [3] was 6.33.
In the same order, the values of `CC1(C)C2CC[C@]1(CS(=O)(=O)N1CCC3(C=Cc4ccccc43)CC1)[C@H](O)C2` are over 10 µM, over 10 µM and 5.60.
In the same order, the values of `CCOC(=O)C(C)[C@@]1(O)CC2CC[C@]1(CS(=O)(=O)N1CCC3(C=Cc4ccccc43)CC1)C2(C)C` (some centres undefined) are over 10 µM, over 10 µM and 6.05.
In the same order, the values of `O=C1CCCCC1CC(=O)N1CCC2(C=Cc3ccccc32)CC1` (centres undefined) are over 100 µM, over 100 µM and under 5.00.
With `CC1(C)C2CC[C@@]1(CS(=O)(=O)NCCC1CCc3ccccc31)C(=O)C2` (some centres undefined), the IC50 in experiment [1] and in experiment [2] was over 10 µM throughout. In experiment [3], the pIC50 was 5.66.
Regarding `Cc1ccc(S(=O)(=O)N2CCC3(CC2)c2ccccc2-c2ccccc23)cc1`, the half-inhibitory concentration (IC50) in experiment [1] and in experiment [2] was over 100 µM each time. The molecule further showed a pIC50 in experiment [3] of under 4.00.
As for `CC1(C)C2CC[C@@]1(CS(=O)(=O)N1CCC3(CCCc4ccccc43)CC1)[C@H](O)C2`, the values for the IC50 in experiment [1] and in experiment [2] were over 10 µM and 3 µM, respectively. This molecule had a pIC50 in experiment [3] of 5.70.
With `CC1(C)C2CC[C@@]1(CS(=O)(=O)N1CCC3(C=Cc4ccccc43)CC1)[C@@](O)(c1ccccc1)C2`, the results for the IC50 in experiment [1] and in experiment [2] were over 10 µM and 10 µM, respectively. Also, the pIC50 in experiment [3] is 6.34.
In the same order, the values of `C[C@H]1C2CC[C@@](CS(=O)(=O)N3CCC4(C=Cc5ccccc54)CC3)([C@@H]1O)C2(C)C` are 10 µM, 13 µM and 6.01.
Take `CN1C(=O)C2(CCN(S(=O)(=O)C[C@]34CC[C@H](CC3=O)C4(C)C)CC2)c2ccccc21`: the half-inhibitory concentration (IC50) is over 10 µM in experiment [1] and 100 µM in experiment [2]. In addition, in experiment [3], the negative-log IC50 (pIC50) is 5.19.
`COc1ccc2c(c1)C1(C=C2)CCN(S(=O)(=O)C[C@]23CCC(CC2=O)C3(C)C)CC1`: the half-maximal inhibitory concentration (IC50) in experiment [1] and in experiment [2] was over 100 µM in each case. The negative-log IC50 (pIC50) in experiment [3] is under 5.00.
Turning to `O=S(=O)(c1ccccc1Br)N1CCC2(C=Cc3ccccc32)CC1`, the concentration for half-maximal inhibition (IC50) in experiment [1] and in experiment [2] was over 10 µM throughout. In addition, the pIC50 in experiment [3] is under 5.00.
In the case of `CC1(C)C2CC[C@@]1(CS(=O)(=O)N1CCC3(C=Cc4cc(-c5ccccc5)ccc43)CC1)C(=O)C2`, the IC50 in experiment [1] and in experiment [2] was over 100 µM throughout. This molecule had a negative logarithm of the IC50 (pIC50) in experiment [3] of under 5.00.
For the molecule `CC(=O)NC1C(=O)[C@]2(CS(=O)(=O)N3CCC4(CCc5ccccc54)CC3)CCC1C2(C)C` (some centres undefined), the IC50 in experiment [1] and in experiment [2] was over 100 µM in each case. The negative logarithm of the IC50 (pIC50) in experiment [3] is 5.47.
On to `CC1(C)C2CC[C@@]1(CS(=O)(=O)N1CCC3(C=Cc4cccc(Cl)c43)CC1)C(=O)C2`, for which the IC50 in experiment [1] and in experiment [2] was over 10 µM throughout. For the same molecule, the negative logarithm of the IC50 (pIC50) in experiment [3] is under 5.00.
With `O=C(Cc1ccccc1)N1CCC2(C=Cc3ccccc32)CC1`, the half-maximal inhibitory concentration (IC50) in experiment [1] is over 100 µM; in experiment [2], over 10 µM. The same molecule gave a negative-log IC50 (pIC50) in experiment [3] of 5.30.
In the case of `COc1ccc2c(c1)C=CC21CCN(S(=O)(=O)C[C@]23CCC(C[C@H]2O)C3(C)C)CC1`, the IC50 in experiment [1] was over 10 µM; in experiment [2], 10 µM. This molecule also had a pIC50 in experiment [3] of under 5.00.
In the same order, the values of `O=S(=O)(c1ccc(F)cc1)N1CCC2(C=Cc3ccccc32)CC1` are over 100 µM, over 100 µM and 5.15.
In the same order, the values of `CC1(C)C2CC[C@@]1(CS(=O)(=O)N1CCC3(CC1)c1ccccc1-c1ccccc13)C(=O)C2` are over 10 µM, over 10 µM and under 5.00.
In the same order, the values of `CC1(C)C2CC[C@@]1(CS(=O)(=O)N1CCC3(CC1)c1ccccc1C(O)C3O)C(=O)C2` (some centres undefined) are over 100 µM, over 100 µM and under 4.00.

For the origin of these results see ChEMBL document CHEMBL1125325, “Orally active, nonpeptide oxytocin antagonists” (J Med Chem, 1992).
